Experimental data as given in ChEMBL document CHEMBL1156234, “Novel 4-(piperidin-4-yl)-1-hydroxypyrazoles as gamma-aminobutyric acid(A) receptor ligands: synthesis, pharmacology, and structure-activity relationships” (J Med Chem, 2010).

Legend:
[1] = Displacement of [3H]muscimol from GABAA in rat synaptic membrane by scintillation counting; assay type: cell membranes
Summary of the method: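 Rat brain synaptic membrane preparations; native GABAA receptor binding measured by displacement of [3H]muscimol. Ki reported as mean [mean pKi ± SEM] of three to four independent experiments.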

[2] = target: T1, GABA-A receptor; alpha-1/beta-2/gamma-2 (Homo sapiens, UniProt P14867+P18507+P47870); test: Antagonist activity at human GABAA alpha-1-beta-2-gamma-2 receptor expressed in mouse tsA201 cells by FMP red assay; assay type: functional, cell-based
T1 sequence (P14867 whole entry): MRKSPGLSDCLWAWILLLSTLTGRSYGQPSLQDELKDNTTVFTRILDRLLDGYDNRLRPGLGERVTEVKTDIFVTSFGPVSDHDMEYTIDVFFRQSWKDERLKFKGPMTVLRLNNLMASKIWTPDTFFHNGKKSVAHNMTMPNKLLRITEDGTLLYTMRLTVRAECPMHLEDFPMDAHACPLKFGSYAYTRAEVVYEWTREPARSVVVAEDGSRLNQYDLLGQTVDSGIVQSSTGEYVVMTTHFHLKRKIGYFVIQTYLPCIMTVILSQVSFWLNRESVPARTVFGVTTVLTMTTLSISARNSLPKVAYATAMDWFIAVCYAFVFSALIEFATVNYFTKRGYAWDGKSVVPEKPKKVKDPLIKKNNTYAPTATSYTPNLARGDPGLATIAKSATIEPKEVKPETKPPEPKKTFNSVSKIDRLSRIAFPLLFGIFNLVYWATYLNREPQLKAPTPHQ
T1 sequence (P47870 whole entry): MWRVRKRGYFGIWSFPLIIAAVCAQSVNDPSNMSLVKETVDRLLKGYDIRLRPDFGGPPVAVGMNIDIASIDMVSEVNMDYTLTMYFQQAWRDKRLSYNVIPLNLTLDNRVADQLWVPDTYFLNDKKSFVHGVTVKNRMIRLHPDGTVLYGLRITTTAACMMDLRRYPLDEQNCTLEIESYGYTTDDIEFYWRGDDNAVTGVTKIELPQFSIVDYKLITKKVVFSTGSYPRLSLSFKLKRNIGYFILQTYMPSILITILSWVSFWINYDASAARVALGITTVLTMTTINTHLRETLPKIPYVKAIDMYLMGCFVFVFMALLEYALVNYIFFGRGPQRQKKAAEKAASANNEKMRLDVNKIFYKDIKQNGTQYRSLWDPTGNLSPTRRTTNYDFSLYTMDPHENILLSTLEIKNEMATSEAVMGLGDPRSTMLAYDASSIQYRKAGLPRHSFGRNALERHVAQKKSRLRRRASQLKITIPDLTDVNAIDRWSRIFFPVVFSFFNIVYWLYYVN
T1 sequence (P18507 whole entry): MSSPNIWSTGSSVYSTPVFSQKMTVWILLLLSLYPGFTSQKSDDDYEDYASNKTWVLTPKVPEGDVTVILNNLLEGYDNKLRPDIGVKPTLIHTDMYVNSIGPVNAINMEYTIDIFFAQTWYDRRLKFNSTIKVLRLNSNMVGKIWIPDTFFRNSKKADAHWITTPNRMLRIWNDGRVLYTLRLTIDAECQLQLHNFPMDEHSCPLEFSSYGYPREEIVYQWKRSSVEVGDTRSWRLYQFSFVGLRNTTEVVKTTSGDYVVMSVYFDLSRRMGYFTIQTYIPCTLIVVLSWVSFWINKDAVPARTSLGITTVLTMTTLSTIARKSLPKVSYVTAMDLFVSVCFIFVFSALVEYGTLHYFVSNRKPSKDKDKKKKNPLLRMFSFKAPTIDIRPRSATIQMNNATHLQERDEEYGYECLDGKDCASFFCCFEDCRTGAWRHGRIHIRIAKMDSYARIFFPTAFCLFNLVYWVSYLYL
Summary of the method: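 Human α1β2γ2S GABAA receptor transiently expressed in tsA201 cells; FLIPR membrane potential (FMP) red assay. […] Compounds tested up to 500 μM. Values given as IC50 [pIC50 ± SEM].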

[3] = Displacement of [3H]muscimol from GABAA in rat synaptic membrane in presence of 10% DMSO by scintillation counting; assay type: cell membranes
[4] = target: T1, GABA-A receptor; alpha-1/beta-2/gamma-2; test: Agonist activity at human GABAA alpha-1-beta-2-gamma-2 receptor expressed in mouse tsA201 cells at < 500 uM by FMP red assay; assay type: functional, cell-based
Summary of the method: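 Human α1β2γ2S GABA-A receptor transiently expressed in tsA201 cells; agonist-mode FLIPR membrane potential (FMP) red assay measuring the fluorescence change in membrane potential; compounds tested at concentrations up to 500 μM.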

SMILES	Ki [1] [nM]	pKi [1]	IC50 [2] [nM]	Ki [3] [nM]	pKi [3]	IC50 ([4]; read-out: IC50) [nM]	IC50 ([4]; read-out: pIC50 (converted)) [nM]
Br.On1ncc(C2CCNCC2)c1-c1ccccc1	22	7.65	150	–	–	–	–
Br.Cc1nn(O)cc1C1CCNCC1	5000	5.31	66000	–	–	–	–
Br.On1cc(C2CCNCC2)c(-c2ccccc2)n1	270	6.57	1900	–	–	–	–
Br.Cc1ccc(-c2nn(O)cc2C2CCNCC2)cc1	320	6.5	1400	–	–	–	–
Br.On1cc(C2CCNCC2)c(-c2ccc(-c3ccccc3)cc2)n1	420	6.39	1400	–	–	–	–
Br.On1cc(C2CCNCC2)c(Cc2ccc3ccccc3c2)n1	3	8.55	170	–	–	–	–
Br.On1nc(Cc2ccc3ccccc3c2)c(C2CCNCC2)c1-c1ccccc1	–	–	–	22	7.66	–	–
Cl.On1cc(C2CCNCC2)cn1	10000	4.99	–	–	–	> 500000	> 501000
Cl.On1ncc(C2CCNCC2)c1Cc1ccc2ccccc2c1	33	7.48	790	–	–	–	–
Cl.On1ncc(C2CCNCC2)c1Cc1ccc2ccccc2c1Br	–	–	480	9.5	8.07	–	–
Cl.On1ncc(C2CCNCC2)c1-c1cccc(-c2ccccc2)c1	–	–	24	–	–	–	–
Cc1ccccc1-c1nn(O)cc1C1CCNCC1.Cl	670	6.17	2600	–	–	–	–
Cc1cccc(-c2nn(O)cc2C2CCNCC2)c1.Cl	240	6.62	1900	–	–	–	–
Cl.On1cc(C2CCNCC2)c(-c2cccc(-c3ccccc3)c2)n1	30	7.55	210	–	–	–	–
Cl.On1cc(C2CCNCC2)c(Cc2ccccc2)n1	360	6.45	8300	–	–	–	–
Cl.On1nc(-c2ccccc2)c(C2CCNCC2)c1Cc1ccc2ccccc2c1	–	–	3200	1500	5.84	–	–
Oc1noc(C2CCNCC2)c1Cc1ccc2ccccc2c1	49	–	1800	–	–	–	–
Oc1noc(C2CCNCC2)c1Cc1ccc2ccccc2c1Br	10	–	–	–	–	–	–
Oc1noc(C2CCNCC2)c1-c1ccccc1	220	–	–	–	–	–	–
Oc1noc(C2CCNCC2)c1-c1cccc(-c2ccccc2)c1	10	–	78	–	–	–	–
